The source of these data is ChEMBL document CHEMBL1124281, “A new series of ellipticine derivatives (1-(alkylamino)-9-methoxyellipticine). Synthesis, DNA binding, and biological properties” (J Med Chem, 1988).

A value given as a limit tells only on which side of the number the result lay.

Series [1] deals with Nucleic Acid. Nature of the series: Maximum number of sites. To be noted: Bos taurus. It counts as nucleic-acid assay. The essentials:
(§1)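 Calf thymus DNA binding by direct fluorescence titration (excitation 310 nm, emission 540 nm) in 10 mM acetate buffer, 100 mM NaCl, pH 5.2, 20 °C. Scatchard plots gave apparent association constant Kapp and apparent binding sites per nucleotide r_app. Drug stocks 5×10^-3 M in 50% DMSO/water, diluted in buffer.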

For series [2], the system named is NIH3T3. Nature of the series: In vitro cytotoxicity by growth inhibition in NIH3T3 cells. It counts as functional. To be noted: Mus musculus, read-out: ID50 (the source's name). The essentials: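 NIH-3T3 mouse fibroblasts in DMEM, 5% fetal calf serum, 37 °C, 6% CO2, seeded at 7.5×10^3 cells/cm²; drug added 24 h later and growth followed for three days. Trypsinized cells counted electronically; ID50 taken as 50% growth inhibition vs controls, from regression against log dose.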

The test system of series [3] is Mus musculus. Nature of the series: In vivo antitumor effect, expressed as the highest nonlethal dose (LD0), administered by intraperitoneal route. It counts as ADME, organism-based. Particulars: ip.
The subject of series [4] is L1210. As to the kind of experiment: In vitro cytotoxicity by growth inhibition in L1210 cells. It counts as functional. To be noted: Mus musculus, read-out: ID50 (the source's name). The essentials:
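L1210 leukemia suspension cultures in RPMI with fetal calf serum, 37 °C, 6% CO2; 10^4 cells/mL exponential phase exposed in duplicate to drug at final 10^-5–10^-8 M for 48 h. Cells counted electronically, viability by trypan blue exclusion; ID50 (50% growth inhibition vs untreated controls) from regression of % inhibition against log dose.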

The subject of series [5] is Nucleic Acid. Nature of the series: Apparent binding constant (Kapp) to DNA, by direct fluorimetric titration, at pH 5; 10e-6. In kind it is nucleic-acid assay. To be noted: Bos taurus. The essentials:
as §1

Series [6] has as its system Mus musculus. As to the kind of experiment: Increase in life of span over controls, 10e5 L1210 cells per mouse of 20 g, by ip route LD0/10 ata conc of LD0/10(N). It counts as functional. Also noted: unit not given here. The procedure, abridged:
(§2)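 Random DBA/2 female mice of 20 g were inoculated ip with 10^5 L1210 leukemia cells. A single ip dose in 200 μL water was given 24 h later, at LD0/10, LD0/5 or LD0/2, with 10 mice per dose and 20 controls. Deaths were counted daily at the same hour. ILS was taken from treated versus control median survival time, and cured mice were counted.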

The test system of series [7] is Mus musculus. As to the kind of experiment: Increase in life of span over controls, 10e5 L1210 cells per mouse of 20 g, by ip route LD0/10 ata conc of LD0/5(N). In kind it is functional. The procedure, abridged: as §2
The test system of series [8] is Mus musculus. Nature of the series: Increase in life of span over controls, 10e5 L1210 cells per mouse of 20 g, by ip route LD0/10 ata conc of LD0/2(N). In kind it is functional. The procedure, abridged: as §2
Series [9] has as its system Mus musculus. Nature of the series: In vivo antitumor effect, expressed as the lethal dose (LD100), administered by intraperitoneal route. In kind it is ADME, organism-based. Particulars: ip.
In series [10] the test system is Mus musculus. Nature of the series: Increase in life of span over controls, 10e5 L1210 cells per mouse of 20 g, by ip route LD0/10 at a conc of LD0/5(N). It counts as functional. The procedure, abridged:
as §2

Series [11] has as its system Mus musculus. Nature of the series: Increase in life of span over controls, 10e5 L1210 cells per mouse of 20 g, by ip route LD0/10 at a conc of LD0/2(N). It counts as functional. The procedure, abridged: as §2

Turning to `COc1ccc2[nH]c3c(C)c4ccnc(NCC(C)C)c4c(C)c3c2c1`, in series [1], the rapp was found to be 0.17. The IC50 in series [2] stood at 0.3 µM; in series [4], 0.09 µM. In [3], this compound yielded an LD0 above 200 mg/kg. In series [5], the K app turned out to be 2.35e+06 M⁻¹.

Regarding `COc1ccc2[nH]c3c(C)c4ccnc(N)c4c(C)c3c2c1`, the ILS in series [6] is on record as 21; in [7] it was 39; in series [8] it was 93. In addition, the rapp in series [1] was determined as 0.2. Besides, the LD0 in [3] was determined as 60 mg/kg. For the same compound, the IC50 in series [4] was 0.1 µM. The compound further registered an LD100 in series [9] of 70 mg/kg. Besides, the K app in series [5] was 1e+06 M⁻¹.

In the case of `COc1ccc2[nH]c3c(C)c4ccnc(NCCC(C)C)c4c(C)c3c2c1`, the ILS in series [6] is 10; in series [7], 5. The compound also came in with a rapp in series [1] of 0.2. Also, the results for the IC50 in series [2] and in series [4] were 0.5 µM and 0.8 µM, respectively. The same compound showed an LD0 in series [3] of 300 mg/kg. The LD100 in [9] is 350 mg/kg. The K app in series [5] was 3.75e+06 M⁻¹.

As to `CCNc1nccc2c(C)c3[nH]c4ccc(OC)cc4c3c(C)c12`, the ILS in series [6] amounted to 2; in series [10] it was 13; in series [11], 42. The compound further gave a rapp in series [1] of 0.2. Further, the IC50 stood at 0.3 µM in [2] and 0.05 µM in [4]. The compound also came in with an LD0 in [3] of 70 mg/kg. The compound also returned an LD100 in series [9] of 90 mg/kg. Further, the K app in [5] turned out to be 2.15e+06 M⁻¹.

`CCCNc1nccc2c(C)c3[nH]c4ccc(OC)cc4c3c(C)c12`: the ILS in series [6] amounted to 0; in [7] it was 2. For the same compound, the rapp in series [1] is 0.2. The IC50 in [2] was found to be 0.3 µM; in [4], 0.1 µM. Also, in series [3], the LD0 was determined as 100 mg/kg. In series [9], this compound registered an LD100 of 200 mg/kg. Also, the K app in series [5] was 2e+06 M⁻¹.
